Test results as given in ChEMBL document CHEMBL3784960, “New 4-Functionalized Glutamate Analogues Are Selective Agonists at Metabotropic Glutamate Receptor Subtype 2 or Selective Agonists at Metabotropic Glutamate Receptor Group III” (J Med Chem, 2016).
Activity calls are given as the source filed them. No cut-off for these calls is given here.

What was measured:
[1] = biological target: T1, Metabotropic glutamate receptor 1 (Rattus norvegicus, UniProt P23385); assay: Agonist activity at rat mGlu1 receptor expressed in HEK293 cells assessed as IP1 accumulation by IP-One functional assay; type: cell-based
T1 sequence (P23385 whole entry): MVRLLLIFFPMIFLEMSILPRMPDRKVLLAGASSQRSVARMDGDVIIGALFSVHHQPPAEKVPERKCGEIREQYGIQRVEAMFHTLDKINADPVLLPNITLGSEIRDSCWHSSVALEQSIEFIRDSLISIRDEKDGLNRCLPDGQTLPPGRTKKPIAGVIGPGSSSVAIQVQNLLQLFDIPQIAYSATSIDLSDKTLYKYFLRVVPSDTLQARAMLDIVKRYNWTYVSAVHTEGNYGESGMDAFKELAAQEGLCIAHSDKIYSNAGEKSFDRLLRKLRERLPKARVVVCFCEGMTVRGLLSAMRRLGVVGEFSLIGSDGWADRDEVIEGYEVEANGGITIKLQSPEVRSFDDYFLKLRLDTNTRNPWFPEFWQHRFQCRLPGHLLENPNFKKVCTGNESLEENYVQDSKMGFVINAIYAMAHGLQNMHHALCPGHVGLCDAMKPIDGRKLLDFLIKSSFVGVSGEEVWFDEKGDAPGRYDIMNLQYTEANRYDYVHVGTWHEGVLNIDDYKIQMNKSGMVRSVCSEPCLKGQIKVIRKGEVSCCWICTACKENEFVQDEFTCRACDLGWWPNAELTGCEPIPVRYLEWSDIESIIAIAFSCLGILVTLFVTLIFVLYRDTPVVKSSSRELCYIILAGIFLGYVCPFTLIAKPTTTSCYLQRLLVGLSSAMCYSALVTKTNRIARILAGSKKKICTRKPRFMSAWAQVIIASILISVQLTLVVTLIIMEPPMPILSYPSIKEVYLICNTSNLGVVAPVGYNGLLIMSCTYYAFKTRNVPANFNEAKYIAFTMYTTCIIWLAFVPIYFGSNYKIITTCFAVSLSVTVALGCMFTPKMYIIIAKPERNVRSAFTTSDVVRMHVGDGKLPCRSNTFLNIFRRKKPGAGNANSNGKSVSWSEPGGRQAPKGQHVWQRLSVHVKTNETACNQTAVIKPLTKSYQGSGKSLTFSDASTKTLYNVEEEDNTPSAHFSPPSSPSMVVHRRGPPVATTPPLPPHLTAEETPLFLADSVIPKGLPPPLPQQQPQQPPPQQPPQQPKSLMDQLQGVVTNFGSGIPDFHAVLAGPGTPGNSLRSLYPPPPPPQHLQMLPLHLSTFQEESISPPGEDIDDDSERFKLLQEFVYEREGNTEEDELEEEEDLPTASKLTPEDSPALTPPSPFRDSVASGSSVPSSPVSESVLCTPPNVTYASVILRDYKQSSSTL
Outline: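 Rat group I receptor transiently electroporated into HEK293 with the EAAC1 glutamate transporter; medium switched to Glutamax at least 2 h before stimulation. IP1 was read by HTRF (IP-One kit) 24 h after transfection. Runs were at least in duplicate, with EC50 ± SEM from n = 4−6 experiments.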

[2] = biological target: T2, Metabotropic glutamate receptor 5 (Rattus norvegicus, UniProt P31424); assay: Agonist activity at rat mGlu5 receptor expressed in HEK293 cells assessed as IP1 accumulation by IP-One functional assay; type: cell-based
[3] = biological target: T3, Metabotropic glutamate receptor 2 (Rattus norvegicus, UniProt P31421); assay: Agonist activity at rat mGlu2 receptor expressed in HEK293 cells assessed as IP1 accumulation by IP-One functional assay; type: cell-based
T3 sequence (P31421 whole entry): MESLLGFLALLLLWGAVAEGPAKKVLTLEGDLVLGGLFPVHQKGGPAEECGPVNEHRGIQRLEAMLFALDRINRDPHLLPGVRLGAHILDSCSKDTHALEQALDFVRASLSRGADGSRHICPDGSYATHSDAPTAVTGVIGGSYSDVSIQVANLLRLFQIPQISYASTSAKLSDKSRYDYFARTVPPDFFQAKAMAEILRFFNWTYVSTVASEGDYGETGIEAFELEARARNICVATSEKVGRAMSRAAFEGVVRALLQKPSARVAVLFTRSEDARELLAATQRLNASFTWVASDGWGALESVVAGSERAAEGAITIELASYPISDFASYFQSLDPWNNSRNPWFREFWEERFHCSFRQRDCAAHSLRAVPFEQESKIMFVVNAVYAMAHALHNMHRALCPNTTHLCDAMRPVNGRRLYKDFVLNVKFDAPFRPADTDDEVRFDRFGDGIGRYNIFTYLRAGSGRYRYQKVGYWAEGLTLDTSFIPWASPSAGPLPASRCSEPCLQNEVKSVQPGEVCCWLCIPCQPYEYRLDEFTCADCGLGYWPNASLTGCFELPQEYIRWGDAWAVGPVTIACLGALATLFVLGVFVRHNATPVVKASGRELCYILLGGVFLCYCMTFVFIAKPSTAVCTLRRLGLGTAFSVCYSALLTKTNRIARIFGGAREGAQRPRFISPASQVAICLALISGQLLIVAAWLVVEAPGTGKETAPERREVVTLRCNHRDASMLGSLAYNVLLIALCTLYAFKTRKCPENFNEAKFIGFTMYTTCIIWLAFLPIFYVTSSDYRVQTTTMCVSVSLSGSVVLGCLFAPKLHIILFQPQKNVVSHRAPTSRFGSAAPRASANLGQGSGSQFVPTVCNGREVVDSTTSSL
Outline: (§1)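 HEK293 cells were transiently electroporated with the rat receptor plus a chimeric Gi/Gq protein for PLC coupling and EAAC1. Medium was replaced by Glutamax at least 2 h before agonist. IP1 accumulation was measured by HTRF 24 h post-transfection, at least in duplicate.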

[4] = biological target: T4, Metabotropic glutamate receptor 4 (Rattus norvegicus, UniProt P31423); assay: Agonist activity at rat mGlu4 receptor expressed in HEK293 cells assessed as IP1 accumulation by IP-One functional assay; type: cell-based
T4 sequence (P31423 whole entry): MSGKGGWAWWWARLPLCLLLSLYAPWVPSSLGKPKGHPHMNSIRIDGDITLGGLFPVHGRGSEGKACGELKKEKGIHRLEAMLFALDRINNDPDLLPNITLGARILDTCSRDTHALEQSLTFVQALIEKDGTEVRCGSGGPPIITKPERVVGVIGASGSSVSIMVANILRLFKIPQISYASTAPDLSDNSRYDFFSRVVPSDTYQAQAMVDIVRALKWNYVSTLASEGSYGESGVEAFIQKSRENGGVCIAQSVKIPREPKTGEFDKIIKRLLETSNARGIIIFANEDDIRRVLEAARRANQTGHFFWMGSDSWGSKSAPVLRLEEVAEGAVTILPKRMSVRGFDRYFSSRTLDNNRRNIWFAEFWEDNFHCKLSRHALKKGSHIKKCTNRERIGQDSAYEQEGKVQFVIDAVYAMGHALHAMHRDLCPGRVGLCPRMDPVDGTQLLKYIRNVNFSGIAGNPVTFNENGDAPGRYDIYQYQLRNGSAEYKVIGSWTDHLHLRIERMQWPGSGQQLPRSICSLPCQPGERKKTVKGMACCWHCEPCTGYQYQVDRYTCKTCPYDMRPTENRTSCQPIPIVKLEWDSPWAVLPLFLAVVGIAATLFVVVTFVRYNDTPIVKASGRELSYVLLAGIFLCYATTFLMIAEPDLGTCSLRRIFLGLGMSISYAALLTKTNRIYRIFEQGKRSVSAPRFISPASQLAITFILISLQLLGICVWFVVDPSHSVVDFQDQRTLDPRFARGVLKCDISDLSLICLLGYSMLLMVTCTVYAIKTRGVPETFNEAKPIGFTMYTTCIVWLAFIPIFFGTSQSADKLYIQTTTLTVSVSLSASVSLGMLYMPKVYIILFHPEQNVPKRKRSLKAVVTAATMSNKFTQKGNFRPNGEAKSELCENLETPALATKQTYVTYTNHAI
Outline: as §1, with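 “duplicate. EC50 ± SEM came from n = 4−6 experiments.” for “duplicate.”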

[5] = biological target: Metabotropic glutamate receptor 6 (Rattus norvegicus, UniProt P35349); assay: Agonist activity at rat mGlu6 receptor expressed in HEK293 cells assessed as IP1 accumulation by IP-One functional assay; type: cell-based
Metabotropic glutamate receptor 6, sequence (P35349 whole entry): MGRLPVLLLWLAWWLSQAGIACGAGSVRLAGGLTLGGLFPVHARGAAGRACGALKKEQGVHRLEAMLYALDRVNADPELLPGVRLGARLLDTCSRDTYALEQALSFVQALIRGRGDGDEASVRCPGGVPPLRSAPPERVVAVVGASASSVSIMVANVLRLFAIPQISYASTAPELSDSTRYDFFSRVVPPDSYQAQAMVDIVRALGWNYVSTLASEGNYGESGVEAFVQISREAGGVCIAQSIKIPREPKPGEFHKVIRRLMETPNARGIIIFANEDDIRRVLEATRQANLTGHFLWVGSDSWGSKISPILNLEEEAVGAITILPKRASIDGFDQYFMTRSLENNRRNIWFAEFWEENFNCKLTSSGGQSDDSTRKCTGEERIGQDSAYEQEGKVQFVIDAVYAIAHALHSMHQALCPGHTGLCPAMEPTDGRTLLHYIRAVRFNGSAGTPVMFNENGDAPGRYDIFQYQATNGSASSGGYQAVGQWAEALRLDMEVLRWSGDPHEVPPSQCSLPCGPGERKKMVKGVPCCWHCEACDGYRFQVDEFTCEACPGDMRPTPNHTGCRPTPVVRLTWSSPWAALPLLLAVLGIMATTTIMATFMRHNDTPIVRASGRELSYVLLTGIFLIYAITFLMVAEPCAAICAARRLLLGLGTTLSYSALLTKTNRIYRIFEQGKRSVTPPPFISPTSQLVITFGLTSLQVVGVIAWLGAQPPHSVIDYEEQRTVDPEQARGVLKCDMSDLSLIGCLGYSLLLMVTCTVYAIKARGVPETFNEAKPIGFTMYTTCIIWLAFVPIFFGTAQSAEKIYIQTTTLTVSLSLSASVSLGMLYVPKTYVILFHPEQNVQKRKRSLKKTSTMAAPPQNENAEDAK
Outline: as §1, with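 “duplicate. EC50 ± SEM came from n = 4−6 experiments.” for “duplicate.”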

[6] = biological target: Metabotropic glutamate receptor 7 (Rattus norvegicus, UniProt P35400); assay: Agonist activity at rat mGlu7 receptor expressed in HEK293 cells assessed as IP1 accumulation by IP-One functional assay; type: cell-based
Outline: as §1, with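 “duplicate. EC50 ± SEM came from n = 4−6 experiments.” for “duplicate.”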

[7] = biological target: Metabotropic glutamate receptor 8 (Rattus norvegicus, UniProt P70579); assay: Agonist activity at rat mGlu8 receptor expressed in HEK293 cells assessed as IP1 accumulation by IP-One functional assay; type: cell-based
Outline: as §1, with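 “duplicate. EC50 ± SEM came from n = 4−6 experiments.” for “duplicate.”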

[8] = biological target: T3, Metabotropic glutamate receptor 2; assay: Agonist activity at rat mGlu2 receptor by FRET based mGlu sensor assay
Outline: (§2)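 Receptor carried an N-terminal SNAP-tag and was transfected into HEK293 cells. At 24 h, surface receptors were labelled for 1 h with 100 nM SNAP-Lumi4-Tb (donor) and 60 nM SNAP Green (acceptor), washed three times, then drug was added. Time-resolved FRET was recorded at 520 nm, at least in duplicate.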

[9] = biological target: T5, Metabotropic glutamate receptor 3 (Rattus norvegicus, UniProt P31422); assay: Agonist activity at rat mGlu3 receptor by FRET based mGlu sensor assay
T5 sequence (P31422 whole entry): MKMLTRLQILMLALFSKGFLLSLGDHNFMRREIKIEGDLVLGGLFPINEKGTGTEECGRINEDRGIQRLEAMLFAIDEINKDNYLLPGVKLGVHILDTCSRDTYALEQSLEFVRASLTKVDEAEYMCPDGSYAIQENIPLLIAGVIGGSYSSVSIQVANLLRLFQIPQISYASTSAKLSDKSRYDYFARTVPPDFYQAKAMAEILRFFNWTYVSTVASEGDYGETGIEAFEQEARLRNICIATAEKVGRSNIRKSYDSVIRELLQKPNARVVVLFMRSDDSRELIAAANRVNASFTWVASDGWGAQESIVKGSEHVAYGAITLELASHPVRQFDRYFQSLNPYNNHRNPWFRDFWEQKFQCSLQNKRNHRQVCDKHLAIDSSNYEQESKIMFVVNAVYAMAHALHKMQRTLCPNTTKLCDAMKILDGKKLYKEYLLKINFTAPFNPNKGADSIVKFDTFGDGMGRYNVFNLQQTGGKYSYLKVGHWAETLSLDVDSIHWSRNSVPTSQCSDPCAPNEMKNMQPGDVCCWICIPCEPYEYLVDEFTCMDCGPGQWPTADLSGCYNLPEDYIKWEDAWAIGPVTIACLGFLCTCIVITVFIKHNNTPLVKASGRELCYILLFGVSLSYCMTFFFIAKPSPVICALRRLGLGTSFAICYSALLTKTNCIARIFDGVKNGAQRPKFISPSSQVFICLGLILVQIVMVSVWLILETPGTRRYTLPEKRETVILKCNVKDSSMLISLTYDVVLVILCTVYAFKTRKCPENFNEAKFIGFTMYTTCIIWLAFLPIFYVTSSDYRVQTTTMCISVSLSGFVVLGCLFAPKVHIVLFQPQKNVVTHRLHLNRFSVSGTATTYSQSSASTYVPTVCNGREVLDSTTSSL
Outline: as §2, with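 “duplicate. EC50 ± SEM came from n = 4−6 experiments.” for “duplicate.”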

[10] = Displacement of [3H]AMPA from rat synaptosome AMPA receptor after 30 mins by microplate scintillation counter analysis
[11] = Displacement of [3H]KA from rat synaptosome KA receptor after 60 mins by microplate scintillation counter analysis
[12] = biological target: Glutamate NMDA receptor; assay: Displacement of [3H]CGP from rat synaptosome NMDA receptor after 60 mins by microplate scintillation counter analysis; type: protein-complex assay
[13] = biological target: T6, Excitatory amino acid transporter 1 (Homo sapiens, UniProt P43003); assay: Inhibition of human EAAT1 assessed as [3H]Asp uptake
[14] = biological target: T6, Excitatory amino acid transporter 1; assay: Substrate activity at human EAAT1 assessed as [3H]Asp uptake measured up to 300 uM
[15] = biological target: T7, Excitatory amino acid transporter 2 (Homo sapiens, UniProt P43004); assay: Inhibition of human EAAT2 assessed as [3H]Asp uptake
[16] = biological target: T7, Excitatory amino acid transporter 2; assay: Substrate activity at human EAAT2 assessed as [3H]Asp uptake measured up to 300 uM
[17] = biological target: T8, Excitatory amino acid transporter 3 (Homo sapiens, UniProt P43005); assay: Inhibition of human EAAT3 assessed as [3H]Asp uptake
T8 sequence (P43005 whole entry): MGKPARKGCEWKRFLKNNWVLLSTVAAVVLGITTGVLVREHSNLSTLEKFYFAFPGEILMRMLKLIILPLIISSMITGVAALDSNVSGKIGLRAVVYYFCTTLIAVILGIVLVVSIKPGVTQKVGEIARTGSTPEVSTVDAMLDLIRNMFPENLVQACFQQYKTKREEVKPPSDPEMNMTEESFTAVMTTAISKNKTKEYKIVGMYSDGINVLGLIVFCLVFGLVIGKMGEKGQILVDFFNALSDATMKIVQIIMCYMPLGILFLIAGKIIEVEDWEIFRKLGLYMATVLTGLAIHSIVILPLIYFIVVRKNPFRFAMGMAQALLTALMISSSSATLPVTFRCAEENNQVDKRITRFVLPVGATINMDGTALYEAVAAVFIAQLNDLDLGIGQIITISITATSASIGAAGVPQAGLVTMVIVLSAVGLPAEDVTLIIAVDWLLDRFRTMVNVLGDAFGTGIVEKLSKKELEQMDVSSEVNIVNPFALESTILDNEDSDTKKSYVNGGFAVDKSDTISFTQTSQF

[18] = biological target: Metabotropic glutamate receptor 2 (Homo sapiens) (UniProt Q14416); assay: Agonist activity at mGlu2 receptor (unknown origin) assessed as IP1 accumulation preincubated with 3 uM LY341495 for 20 mins followed by addition of 1 mM of compound by IP-One functional assay
Outline: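 Single-dose test in HEK293 cells cotransfected with rat receptor, chimeric Gi/Gq and EAAC1. Cells were pretreated with 3 μM LY341495 for 20 min at 37 °C, washed twice, then stimulated with 1 mM compound. IP1 was read by HTRF 24 h post-transfection. Comparison was against vehicle by one-way ANOVA with Dunnett's test.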

[19] = biological target: Metabotropic glutamate receptor 3 (Rattus norvegicus) (UniProt P31422); assay: Agonist activity at mGlu3 receptor (rat) assessed as IP1 accumulation preincubated with 3 uM LY341495 for 20 mins followed by addition of 1 mM of compound by IP-One functional assay
Metabotropic glutamate receptor 3 (Rattus norvegicus), sequence (P31422 whole entry, looked up): as the sequence (P31422 whole entry) above

[20] = biological target: T1, Metabotropic glutamate receptor 1; assay: Agonist activity at rat mGlu1 receptor expressed in HEK293 cells by intracellular Ca2+ mobilization assay; type: functional, cell-based
[21] = biological target: T2, Metabotropic glutamate receptor 5; assay: Agonist activity at rat mGlu5 receptor expressed in HEK293 cells by intracellular Ca2+ mobilization assay; type: functional, cell-based
[22] = biological target: T3, Metabotropic glutamate receptor 2; assay: Agonist activity at rat mGlu2 receptor expressed in HEK293 cells by [35S]GTP-gamma binding assay; type: cell-based
[23] = biological target: T5, Metabotropic glutamate receptor 3; assay: Agonist activity at rat mGlu3 receptor expressed in HEK293 cells by [35S]GTP-gamma binding assay; type: cell-based
[24] = biological target: T4, Metabotropic glutamate receptor 4; assay: Agonist activity at rat mGlu4 receptor expressed in HEK293 cells assessed as inhibition of forskolin stimulated cAMP production; type: functional, cell-based
[25] = biological target: Metabotropic glutamate receptor 7 (Homo sapiens, UniProt Q14831); assay: Agonist activity at human mGlu7 receptor expressed in HEK293 assessed as inhibition of forskolin stimulated cAMP production; type: functional, cell-based

EC50 [1]	EC50 [2]	EC50 [3]	EC50 [4]	EC50 [5]	EC50 [6]	EC50 [7]	EC50 [8]	EC50 [9]	IC50 [10]	IC50 [11]	IC50 [13]	Activity [14]	IC50 [15]	Activity [16]	IC50 [17]	EC50 [20]	EC50 [21]	EC50 ([22]; read-out: EC50)	EC50 [24]	Compound	other results
–	–	–	–	–	–	–	–	–	–	–	–	–	–	–	–	> 1000 µM	> 1000 µM	> 1000 µM	> 1000 µM	CN(O)C(=O)CC[C@H](C[C@H](N)C(=O)O)C(=O)O	EC50 [23]: > 1000 µM; EC50 [25]: > 1000 µM
> 1000 µM	> 1000 µM	34.2 µM	≥ 100 µM	> 1000 µM	> 1000 µM	> 1000 µM	120 µM	> 1000 µM	> 100 µM	> 100 µM	> 300 µM	inactive	> 300 µM	inactive	> 300 µM	> 1000 µM	> 1000 µM	1.63 µM	> 1000 µM	N[C@@H](C[C@@H](CCC(=O)O)C(=O)O)C(=O)O	Activity [18]: Active; EC50 ([22]; read-out: pEC50 (converted)): 1.66 µM; EC50 [23]: 348 µM; EC50 [25]: > 1000 µM; Activity [19]: inactive
–	–	–	–	–	–	–	–	–	–	–	–	–	–	–	–	> 1000 µM	> 1000 µM	> 1000 µM	> 1000 µM	COC(=O)CC[C@H](C[C@H](N)C(=O)O)C(=O)O	–
–	–	–	–	–	–	–	–	–	–	–	–	–	–	–	–	> 1000 µM	> 1000 µM	> 1000 µM	> 1000 µM	NC(=O)CC[C@H](C[C@H](N)C(=O)O)C(=O)O	–

Continued, compound first:

Compound	EC50 [1]	EC50 [2]	EC50 [3]	EC50 [4]	EC50 [5]	EC50 [6]	EC50 [7]	EC50 [8]	EC50 [9]	IC50 [10]	IC50 [11]	IC50 [13]	Activity [14]	IC50 [15]	Activity [16]	IC50 [17]	EC50 [20]	EC50 [21]	EC50 ([22]; read-out: EC50)	EC50 [24]	other results
N[C@@H](C[C@@]1(C(=O)O)C[C@@H]1C(=O)O)C(=O)O	> 1000 µM	> 1000 µM	> 1000 µM	2.48 µM	17.8 µM	> 1000 µM	20.8 µM	> 1000 µM	> 1000 µM	> 100 µM	> 100 µM	> 300 µM	inactive	> 300 µM	inactive	> 300 µM	–	–	–	–	Ki [12]: 15 µM
N[C@@H](C[C@@]1(C(=O)O)C[C@H]1C(=O)O)C(=O)O	> 1000 µM	> 1000 µM	> 1000 µM	> 1000 µM	> 1000 µM	> 1000 µM	> 1000 µM	> 1000 µM	> 1000 µM	> 100 µM	> 100 µM	> 300 µM	inactive	> 300 µM	inactive	> 300 µM	–	–	–	–	Ki [12]: > 100 µM
N[C@H](C(=O)O)C1[C@@H](C(=O)O)[C@@H]1C(=O)O (stereo not given in full)	–	–	–	–	–	–	–	0.35 µM	0.08 µM	–	–	–	–	–	–	–	–	–	–	–	–
N[C@@H](C[C@]1(C(=O)O)C[C@H]1C(=O)O)C(=O)O	> 1000 µM	> 1000 µM	145 µM	0.13 µM	0.49 µM	120 µM	0.68 µM	> 1000 µM	> 1000 µM	> 100 µM	> 100 µM	> 300 µM	inactive	> 300 µM	inactive	> 300 µM	–	–	–	–	Activity [18]: Active; Ki [12]: 13 µM; Activity [19]: inactive
CC[C@H](C[C@H](N)C(=O)O)C(=O)O	–	–	–	–	–	–	–	–	–	–	–	–	–	–	–	–	> 1000 µM	–	> 1000 µM	> 1000 µM	–
N[C@@H](CCP(=O)(O)O)C(=O)O	–	–	–	–	1.91 µM	340 µM	–	–	–	–	–	–	–	–	–	–	–	–	–	–	EC50 ([7]; hek293): 0.07 µM
